Assay results pooled from the literature.

CC(/C=C/[C@@H]1C[C@]2(CO2)CC(C)(C)O1)=C\C[C@H]1OC[C@@H](NC(=O)/C=C\[C@H](C)OC(=O)C(C)(C)C)CO1
solubility (HPLC; PBS): > 10 µM

O=C(Nc1ccc(-c2ccc(C(=O)Nc3cccc4cccc(S(=O)(=O)O)c34)cc2)cc1)c1ccc([N+](=O)[O-])cc1
solubility (water): 4.7 µg/mL

CC(=O)N[C@@H](CC(N)=O)C(=O)N[C@@H](CCCNC(=N)N)C(=O)N[C@@H](CC(C)C)C(=O)N[C@H]1CSSC[C@@H](C(=O)N[C@H](C(N)=O)[C@@H](C)O)NC(=O)[C@H](CCCNC(=N)N)NC(=O)[C@H](Cc2c[nH]cn2)NC(=O)[C@H](Cc2cccc3ccccc23)NC(=O)CNC(=O)[C@H](Cc2c[nH]c3ccccc23)NC(=O)[C@H](CC(=O)O)NC(=O)[C@H](CCC(N)=O)NC(=O)[C@H](Cc2cccc3ccccc23)NC(=O)[C@H](C(C)C)NC1=O
solubility (PBS; pH 7.4): 300 µg/mL

COc1ccc(NC(=O)N2CCCCN3[C@H](CN(C)C)[C@H](c4ccc(C#Cc5ccccc5)cc4)[C@@H]3C2)cc1
solubility (aqueous buffer; pH 1): 155 µM

O=C1C=C(N(Cc2ccc(Cl)nc2)CC(F)F)CO1
solubility (water; pH 4): 3200 µg/mL

CCc1cc(OC)cc2c(/C=N/NC(=N)NCCc3ccc(C#N)cc3)c[nH]c12
solubility (PBS; 2 h; pH 7.4): 55.5 µM

CC[C@H](C)[C@H](NC(=O)[C@H](CO)NC(=O)[C@H](CCCNC(=N)N)NC(C)=O)C(=O)N[C@H]1CSSC[C@@H](C(=O)N[C@H](C(N)=O)[C@@H](C)O)NC(=O)[C@H](CCCNC(=N)N)NC(=O)[C@H](Cc2cnc[nH]2)NC(=O)[C@H](C)NC(=O)CNC(=O)[C@H](Cc2c[nH]c3ccccc23)NC(=O)[C@H](CC(=O)O)NC(=O)[C@H](CCC(N)=O)NC(=O)[C@H](Cc2ccc(O)cc2)NC(=O)[C@H](C(C)C)NC1=O
solubility (PBS; pH 7.4): 2840 µg/mL

Clc1ccc(CSc2nnc(-c3ccccn3)n2Cc2ccco2)cc1Cl
solubility (aqueous buffer; pH 6.2): 0.29 µg/mL

CC[C@H](C)[C@H](NC(C)=O)C(=O)N[C@H]1CSSC[C@@H](C(=O)N[C@H](C(N)=O)[C@@H](C)O)NC(=O)[C@H](CCCNC(=N)N)NC(=O)[C@H](Cc2cnc[nH]2)NC(=O)[C@H](Cc2cccc3ccccc23)NC(=O)CNC(=O)[C@H](Cc2c[nH]c3ccccc23)NC(=O)[C@H](CC(=O)O)NC(=O)[C@H](CCC(N)=O)NC(=O)[C@H](Cc2cn(C)c3ccccc23)NC(=O)[C@H](C(C)C)NC1=O
solubility (PBS; pH 7.4): 110 µg/mL

O=c1[nH]c2ccccc2n1CCCN1CCC(n2c(=O)[nH]c3cc(Cl)ccc32)CC1
solubility (FaSSIF; 24 h; pH 7.4; 37 °C): 135 µg/mL
